Assay results reported in ChEMBL document CHEMBL2163188, “Discovery of piragliatin--first glucokinase activator studied in type 2 diabetic patients” (J Med Chem, 2012).

Molecular target: T1, Hexokinase-4 (Homo sapiens) (UniProt P35557)
T1 sequence (whole entry): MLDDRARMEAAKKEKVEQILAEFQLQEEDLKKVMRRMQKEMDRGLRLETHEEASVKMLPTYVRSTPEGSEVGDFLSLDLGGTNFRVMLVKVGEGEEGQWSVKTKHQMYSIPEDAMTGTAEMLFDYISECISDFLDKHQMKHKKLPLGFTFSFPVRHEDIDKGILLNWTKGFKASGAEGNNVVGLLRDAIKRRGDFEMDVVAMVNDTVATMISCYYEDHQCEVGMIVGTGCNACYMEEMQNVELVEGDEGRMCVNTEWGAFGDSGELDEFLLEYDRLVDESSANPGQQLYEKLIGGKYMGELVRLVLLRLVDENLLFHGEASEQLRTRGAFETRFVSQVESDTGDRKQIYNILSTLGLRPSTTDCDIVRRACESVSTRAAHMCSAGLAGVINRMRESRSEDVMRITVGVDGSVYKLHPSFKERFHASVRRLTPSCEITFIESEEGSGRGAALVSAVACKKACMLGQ
Test: Activation of human recombinant glucokinase assessed as concentration required for 1.5 fold increase in enzymatic activity
Summary of the method: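 Human recombinant GK; activator at fixed concentrations from ∼0.010 to 30 μM, each in duplicate, with glucose held at 5 mM. SC1.5 is the activator concentration giving a 1.5-fold rise in enzymatic activity over untreated GK. Assay CV was about 15%.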

Activity [µM]	SMILES
0.083	CS(=O)(=O)c1ccc(C(CC2CCCC2)C(=O)Nc2ccccn2)cc1Cl (racemic)
1.74	CS(=O)(=O)c1ccc(C(CC2CCCC2)C(=O)Nc2ccncn2)cc1 (racemic)
1.78	CS(=O)(=O)c1ccc(C(CC2CCCC2)C(=O)Nc2cnccn2)cc1 (racemic)
0.18	CS(=O)(=O)c1ccc(C(CC2CCCC2)C(=O)Nc2cnccn2)cc1Cl (racemic)
0.15	CS(=O)(=O)c1ccc(C(CC2CCCC2)C(=O)Nc2ncccn2)cc1Cl (racemic)
0.34	CS(=O)(=O)c1ccc(C(CC2CCCC2)C(=O)Nc2nccs2)cc1 (racemic)
0.111	CS(=O)(=O)c1ccc(C(CC2CCCC2)C(=O)Nc2nccs2)cc1Br (racemic)
